ChEMBL document CHEMBL4028855, “New Mandelalides Expand a Macrolide Series of Mitochondrial Inhibitors” (J Med Chem, 2017)
Calls of active or inactive are those of the source. The rule behind the calls is not given here.

How the values were obtained:
NCI-H460 [1] = assay: Cytotoxicity against human NCI-H460 cells assessed as reduction in cell viability measured after 48 hrs by MTT assay; type: functional, cell-based; conditions: NCI-H460, 48 h
In short: (§1)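 Cells grown at 37 °C, 5% CO2 and seeded 16−18 h before treatment. Exposed to increasing concentrations or vehicle (0.1% DMSO) for 48 h. Viability read by MTT, with vehicle-treated cells set as 100%. Mean ± SE, n = 3 wells, at least three independent comparisons. EC50 obtained by nonlinear regression fit to a logistic equation.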

HeLa [2] = assay: Cytotoxicity against human HeLa cells assessed as reduction in cell viability measured after 48 hrs by MTT assay
HeLa [3] = assay: Cytotoxicity against human HeLa cells at 6000 cells per well assessed as decrease in cell viability up to 1 uM after 48 hrs by MTT assay; type: functional, cell-based
HeLa [4] = assay: Cytotoxicity against human HeLa cells at 2000 cells per well assessed as decrease in cell viability at 0.25 to 1 uM after 48 hrs by MTT assay relative to control; type: functional
HeLa [5] = assay: Cytotoxicity against human HeLa cells assessed as reduction in cell viability at […] after 72 hrs by MTT assay; type: functional, cell-based
HeLa [6] = assay: Cytotoxicity against human HeLa cells at 10000 cells per well assessed as decrease in cell viability up to 1 uM after 48 hrs by MTT assay; type: functional, cell-based
Homo sapiens [7] = species: Homo sapiens; assay: Inhibition of mitochondrial ATP synthase activity in human NCI-H292 cells assessed as decrease in oxygen consumption rate at 1 uM at 135 mins after FCCP treatment at 87 mins by real-time metabolic flux analysis; type: cell-based
Homo sapiens [8] = species: Homo sapiens; assay: Inhibition of mitochondrial ATP synthase activity in human NCI-H292 cells assessed as decrease in basal oxygen consumption rate at 1 uM at 32 mins followed by addition of FCCP at 87 mins and rotenon /Antimycin A at 135 mins by real-time metabolic flux analysis; type: cell-based
Homo sapiens [9] = species: Homo sapiens; assay: Inhibition of mitochondrial ATP synthase activity in human NCI-H292 cells assessed as decrease in oxygen consumption rate at 1 uM at 87 mins followed by addition of rotenon /Antimycin A at 135 mins measured by real-time metabolic flux analysis; type: cell-based
Homo sapiens [10] = species: Homo sapiens; assay: Inhibition of mitochondrial ATP synthase activity in human NCI-H292 cells assessed as decrease in oxygen consumption rate at 1 uM at 32 mins followed by addition of 1 uM FCCP at 87 mins and 0.5 uM rotenon /Antimycin A at 135 mins measured by real-time metabolic flux analysis; type: cell-based
HeLa [11] = assay: Cytotoxicity against human HeLa cells assessed as reduction in cell viability up to 1000 nM measured after 48 hrs by MTT assay; type: functional, cell-based; in short: as §1
HeLa [12] = assay: Cytotoxicity against human HeLa cells at 2000 cells per well assessed as decrease in cell viability at 100 to 1000 nM after 48 hrs by MTT assay relative to control; type: functional
HeLa [13] = assay: Cytotoxicity against human HeLa cells assessed as reduction in cell viability at 0.03 to 300 nM after 72 hrs in presence of 2-deoyxglucose by MTT assay; type: functional, cell-based
HeLa [14] = assay: Induction of apoptosis in human HeLa cells assessed as caspase-3/7 activation at 1 to 300 nM incubated for 24 hrs measured by luminescence-based Caspase-Glo assay
[15] = Safety index, ratio of compound EC50 to Oligomycin A EC50 for cytotoxicity against HEK293T cells; type: cell-based, HEK-293T; conditions: human, read-out: Ratio EC50
In short: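 HEK 293T cells were grown in DMEM with 10% FBS, 2 mM L-glutamine and 1% penicillin/streptomycin at 37 °C and 5% CO2. They were seeded at two starting densities 16−18 h before treatment with increasing concentrations of test compound or oligomycin A (final DMSO ≤0.1%). Viability was read by MTT relative to vehicle (100%), with EC50s fit by nonlinear logistic regression and compared as a ratio.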

NCI-H460 [16] = assay: Cytotoxicity against human NCI-H460 cells assessed as reduction in cell viability measured after 72 hrs by MTT assay; conditions: NCI-H460, 72 h
HeLa [17] = assay: Cytotoxicity against human HeLa cells at 10000 cells per well assessed as cell viability at 100 to 1000 nM after 48 hrs by MTT assay relative to control; type: functional
Bos taurus [18] = species: Bos taurus; assay: (§2) Inhibition of bovine heart mitochondrial ATP synthase activity assessed as decrease in ATP-dependent NADH oxidation measured every 30 secs for 30 mins by colorimetric assay relative to control
[19] = as §2; set-up: species or system Bos taurus
HEK-293T = assay: Cytotoxicity against HEK293T cells assessed as decrease in cell viability measured after 48 hrs by MTT assay; type: cell-based; conditions: human; in short: as §1
HeLa [20] = assay: Cytotoxicity against human HeLa cells at 6000 cells per well assessed as cell viability at 100 to 1000 nM after 48 hrs by MTT assay relative to control; type: functional
Bos taurus [21] = species: Bos taurus; assay: Inhibition of bovine heart mitochondrial ATP synthase activity assessed as decrease in ATP-dependent NADH oxidation at 12.5 uM measured every 30 secs for 30 mins by colorimetric assay relative to control
Bos taurus [22] = species: Bos taurus; assay: Inhibition of bovine heart mitochondrial ATP synthase activity assessed as decrease in ATP-dependent NADH oxidation at 1 uM measured every 30 secs for 30 mins by colorimetric assay relative to control

CCCC(=O)O[C@H]1[C@@H](OC)[C@H](O[C@@H]2C[C@@H]3C[C@H](OC(C)=O)[C@@]4(O)C[C@H](C[C@H](OC(C)=O)[C@@H]5C[C@H](C)[C@H](C/C=C\C=C\[C@H](C)C[C@H](C2)O3)O5)OC4=O)O[C@@H](C)[C@H]1OC(=O)CCC
EC50 (NCI-H460 [1]): 2400 nM
EC50 (HeLa [2]): > 3000 nM

OC[C@H]1OC(O)C[C@@H](O)[C@@H]1O (some centres undefined)
Activity (HeLa [3]): inactive
Activity (HeLa [4]): 50%
Activity (HeLa [5]): Active
Activity (HeLa [6]): inactive

CCCCCC(=O)O[C@H]1C[C@H]2C[C@@H](O)C[C@@H](C[C@@H](C)/C=C/C=C\C[C@@H]3O[C@@H](C[C@@H]3C)[C@@H](O)C[C@@H]3OC(=O)[C@]1(O)[C@@H]3OC(=O)CCC)O2
EC50 (NCI-H460 [1]): 2600 nM
EC50 (HeLa [2]): 330 nM

CCCC(=O)O[C@H]1C[C@H]2C[C@@H](O[C@@H]3O[C@@H](C)[C@@H](O)[C@@H](O)[C@H]3OC)C[C@@H](C[C@@H](C)/C=C/C=C\C[C@@H]3O[C@@H](C[C@@H]3C)[C@@H](O)C[C@H]3C[C@@]1(O)C(=O)O3)O2
inhibition (Homo sapiens [7]): Active
inhibition (Homo sapiens [8]): Active
inhibition (Homo sapiens [9]): Active
inhibition (Homo sapiens [10]): Active
EC50 (NCI-H460 [1]): 44 nM
EC50 (HeLa [2]): 16 nM

CCCC(=O)O[C@H]1[C@@H](OC)[C@H](O[C@@H]2C[C@@H]3C[C@H](OC(=O)CCC)[C@]4(O)C(=O)O[C@@H](C[C@H](O)[C@@H]5C[C@H](C)[C@H](C/C=C\C=C\[C@H](C)C[C@H](C2)O3)O5)[C@H]4O)O[C@@H](C)[C@H]1OC(=O)CCC
EC50 (NCI-H460 [1]): > 3000 nM
EC50 (HeLa [2]): > 3000 nM

CCCC(=O)O[C@H]1[C@@H](OC)[C@H](O[C@@H]2C[C@@H]3C[C@H](O)[C@]4(O)C(=O)O[C@@H](C[C@H](O)[C@@H]5C[C@H](C)[C@H](C/C=C\C=C\[C@H](C)C[C@H](C2)O3)O5)[C@H]4O)O[C@@H](C)[C@H]1OC(=O)CCC
EC50 (NCI-H460 [1]): 2000 nM
EC50 (HeLa [2]): 1900 nM

COC(=O)/C=C/C[C@H]1C[C@@H](O[C@@H]2O[C@@H](C)[C@H](O)[C@@H](O)[C@H]2OC)C[C@@H](C[C@@H](C)/C=C/C=C\C[C@@H]2O[C@H]([C@@H](O)C[C@H](O)CO)C[C@@H]2C)O1
Activity (HeLa [11]): inactive

CCCC(=O)O[C@H]1[C@@H](OC)[C@H](O[C@@H]2C[C@@H]3C[C@H](OC(=O)CCC)[C@@]4(O)C[C@H](C[C@H](OC(C)=O)[C@@H]5C[C@H](C)[C@H](C/C=C\C=C\[C@H](C)C[C@H](C2)O3)O5)OC4=O)O[C@@H](C)[C@H]1OC(=O)CCC
EC50 (NCI-H460 [1]): 790 nM
EC50 (HeLa [2]): > 3000 nM

CO[C@H]1[C@H](O[C@@H]2C[C@@H]3C/C=C/C(=O)O[C@H](CO)C[C@H](O)[C@@H]4C[C@H](C)[C@H](C/C=C\C=C\[C@H](C)C[C@H](C2)O3)O4)O[C@@H](C)[C@H](O)[C@H]1O
Activity (HeLa [12]): 25%
Activity (HeLa [13]): Active
inhibition (Homo sapiens [8]): Active
Activity (HeLa [14]): Active
selectivity ratio [15]: 13 to 30
EC50 (NCI-H460 [16]): 11 nM
Activity (HeLa [17]): 85%
inhibition (Bos taurus [18]): Dose-dependent effect
IC50 [19]: 2.2 nM
Activity (HEK-293T): Dose-dependent effect
EC50 (HeLa [2]): 9.9 nM
Activity (HeLa [20]): 85%

CCCCCCCC(=O)OC[C@@H]1C[C@H](O)[C@@H]2C[C@H](C)[C@H](C/C=C\C=C\[C@H](C)C[C@@H]3C[C@H](O[C@@H]4O[C@@H](C)[C@H](O)[C@@H](O)[C@H]4OC)C[C@H](C/C=C/C(=O)O1)O3)O2
EC50 (NCI-H460 [1]): 9.8 nM
EC50 (HeLa [2]): 2.8 nM

CCCC(=O)O[C@H]1C[C@H]2C[C@@H](O)C[C@@H](C[C@@H](C)/C=C/C=C\C[C@@H]3O[C@@H](C[C@@H]3C)[C@@H](O)C[C@@H]3OC(=O)[C@]1(O)[C@@H]3O)O2
inhibition (Homo sapiens [8]): inactive
EC50 (NCI-H460 [1]): > 3000 nM
IC50 [19]: 3400 nM
EC50 (HeLa [2]): > 3000 nM

CCCC(=O)O[C@H]1[C@@H](OC)[C@H](O[C@@H]2C[C@@H]3C[C@H](OC(=O)CCC)[C@@]4(O)C[C@H](C[C@H](O)[C@@H]5C[C@H](C)[C@H](C/C=C\C=C\[C@H](C)C[C@H](C2)O3)O5)OC4=O)O[C@@H](C)[C@H]1OC(=O)CCC
EC50 (NCI-H460 [1]): 910 nM
EC50 (HeLa [2]): 2000 nM

CCCC(=O)OC1C(=O)C(OC)C(O[C@@H]2C[C@@H]3C[C@H](OC(=O)CCC)[C@]4(O)C(=O)O[C@@H](C[C@H](O)[C@@H]5C[C@H](C)[C@H](C/C=C\C=C\[C@H](C)C[C@H](C2)O3)O5)[C@H]4O)OC1C (some centres undefined)
EC50 (NCI-H460 [1]): 270 nM
EC50 (HeLa [2]): 50 nM

CCCC(=O)O[C@H]1C[C@H]2C[C@@H](O)C[C@@H](C[C@@H](C)/C=C/C=C\C[C@@H]3O[C@@H](C[C@@H]3C)[C@@H](O)C[C@@H]3OC(=O)[C@]1(O)[C@@H]3OC(=O)CCC)O2
EC50 (NCI-H460 [1]): 1700 nM
EC50 (HeLa [2]): 660 nM

CC[C@@H]1/C=C/C=C/C[C@H](C)[C@@H](O)[C@](C)(O)C(=O)[C@@H](C)[C@H](O)[C@@H](C)C(=O)[C@H](C)[C@@H](O)[C@H](C)/C=C/C(=O)O[C@H]2[C@@H](C)[C@@H](CC1)O[C@@]1(CC[C@@H](C)[C@@H](C[C@H](C)O)O1)[C@@H]2C
inhibition (Homo sapiens [8]): Active
inhibition (Bos taurus [21]): Active
inhibition (Homo sapiens [10]): Active

COC[C@@H](C[C@H]1O[C@@](O)([C@H](O)[C@@H]2C[C@H](OC)[C@@H](O)CC/C=C(C)/C=C/[C@@H](O[C@@H]3O[C@@H](C)[C@H](OC)[C@@H](O)[C@@H]3O)[C@H](C)/C=C(C)/C=C(C)/C=C(\C)C(=O)O2)[C@H](C)[C@@H](O)[C@H]1C)O[C@H]1C[C@](C)(O)[C@@H](O[C@H]2C[C@@H](OC)[C@H](O)[C@@H](C)O2)[C@H](C)O1
inhibition (Bos taurus [22]): Active
